Values after ≈ are worked out from the molar mass of the structure shown.
Tests used:
Staphylococcus aureus [1] = assay: Antimicrobial activity against Staphylococcus aureus isogenic forms expressing gyrA S84L and parC S80F mutant by agar dilution method; type: functional
Method in brief: (§1)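 MIC (μg/mL) on otherwise isogenic derivatives of S. aureus ATCC 29213 that carry the rifamycin-resistance allele rpoB H481Y and/or the quinolone-resistance alleles parC S80F and gyrA S84L. The wild-type parent is the reference strain. MICs were determined both by agar dilution and by broth dilution, tested side by side on the same panel.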

Staphylococcus aureus [2] = assay: Antimicrobial activity against Staphylococcus aureus isogenic forms expressing gyrA S84L mutant by broth dilution method; type: functional; method in brief: as §1
[3] = Inhibition of wild type Staphylococcus aureus RNA polymerase assessed as reduction in RNA product formation
[4] = Inhibition of RIF-resistant Staphylococcus aureus RNA polymerase RpoB H481Y mutant assessed as reduction in RNA product formation
Staphylococcus aureus [5] = assay: Antimicrobial activity against wild type Staphylococcus aureus by agar dilution method; type: functional; method in brief: as §1
Staphylococcus aureus [6] = assay: Antimicrobial activity against Staphylococcus aureus isogenic forms expressing gyrA S84L mutant by agar dilution method; type: functional; method in brief: as §1
Staphylococcus aureus [7] = assay: Antimicrobial activity against wild type Staphylococcus aureus by broth dilution method; type: functional; method in brief: as §1
Staphylococcus aureus [8] = assay: Antimicrobial activity against Staphylococcus aureus isogenic forms expressing parC S80F mutant by agar dilution method; type: functional; method in brief: as §1
Staphylococcus aureus [9] = assay: Antimicrobial activity against Staphylococcus aureus isogenic forms expressing parC S80F mutant by broth dilution method; type: functional; method in brief: as §1
Staphylococcus aureus [10] = assay: Antimicrobial activity against Staphylococcus aureus isogenic forms expressing gyrA S84L and parC S80F mutant by broth dilution method; type: functional; method in brief: as §1
Staphylococcus aureus [11] = assay: Antimicrobial activity against Staphylococcus aureus isogenic forms expressing rpoB H481Y mutant by agar dilution method; type: functional; method in brief: as §1
Staphylococcus aureus [12] = assay: Antimicrobial activity against Staphylococcus aureus isogenic forms expressing rpoB H481Y mutant by broth dilution method; type: functional; method in brief: as §1
Staphylococcus aureus [13] = assay: Antimicrobial activity against Staphylococcus aureus isogenic forms expressing rpoB H481Y and gyrA S84L mutant by agar dilution method; type: functional; method in brief: as §1
Staphylococcus aureus [14] = assay: Antimicrobial activity against Staphylococcus aureus isogenic forms expressing rpoB H481Y and gyrA S84L mutant by broth dilution method; type: functional; method in brief: as §1
Staphylococcus aureus [15] = assay: Antimicrobial activity against Staphylococcus aureus isogenic forms expressing rpoB H481Y and parC S80F mutant by agar dilution method; type: functional; method in brief: as §1
Staphylococcus aureus [16] = assay: Antimicrobial activity against Staphylococcus aureus isogenic forms expressing rpoB H481Y and parC S80F mutant by broth dilution method; type: functional; method in brief: as §1
Staphylococcus aureus [17] = assay: Antimicrobial activity against Staphylococcus aureus isogenic forms expressing rpoB H481Y/gyrA S84L/parC S80F mutant by agar dilution method; type: functional; method in brief: as §1
Staphylococcus aureus [18] = assay: Antimicrobial activity against Staphylococcus aureus isogenic forms expressing rpoB H481Y/gyrA S84L/parC S80F mutant by broth dilution method; type: functional; method in brief: as §1
Staphylococcus aureus [19] = assay: Antimicrobial activity against methicillin-sensitive Staphylococcus aureus clinical isolates by broth dilution method; type: functional
Staphylococcus aureus [20] = assay: Antimicrobial activity against methicillin-resistant Staphylococcus aureus clinical isolates by broth dilution method; type: functional
[21] = tested on: Staphylococcus epidermidis; assay: Antimicrobial activity against methicillin-sensitive Staphylococcus epidermidis clinical isolates by broth dilution method; type: functional
[22] = tested on: Staphylococcus epidermidis; assay: Antimicrobial activity against methicillin-resistant Staphylococcus epidermidis clinical isolates by broth dilution method; type: functional; settings: Staphylococcus epidermidis
Streptococcus pyogenes [23] = assay: Antimicrobial activity against Streptococcus pyogenes clinical isolates by broth dilution method; type: functional
Streptococcus agalactiae = assay: Antimicrobial activity against Streptococcus agalactiae clinical isolates by broth dilution method; type: functional
Streptococcus pneumoniae = assay: Antimicrobial activity against Streptococcus pneumoniae clinical isolates by broth dilution method; type: functional
Staphylococcus aureus [24] = assay: Bactericidal activity against methicillin-sensitive Staphylococcus aureus 29213 infected in mouse macrophages assessed as induction of bacterial kill at 4 ug/ml in presence of 4 ug/ml rifampin after 24 hrs; type: functional
[25] = Half life in iv dosed mouse plasma; type: ADME, organism-based
[26] = Half life in iv dosed rat plasma; type: ADME, organism-based
[27] = Half life in iv dosed rabbit plasma; type: ADME, organism-based, Oryctolagus cuniculus
[28] = Half life in iv dosed dog plasma; type: ADME, organism-based, Canis lupus familiaris
[29] = Plasma clearance in iv dosed rat; type: ADME, organism-based
[30] = Plasma clearance in iv dosed rabbit; type: ADME, organism-based, Oryctolagus cuniculus
[31] = Plasma clearance in iv dosed dog; type: ADME, organism-based, Canis lupus familiaris
Staphylococcus aureus [32] = assay: Antimicrobial activity against methicillin-sensitive Staphylococcus aureus infected in mouse skin abscess model; type: functional
[33] = tested on: Staphylococcus epidermidis; assay: Antimicrobial activity against Staphylococcus epidermidis infected in mouse skin abscess model; type: functional
Streptococcus pyogenes [34] = assay: Antimicrobial activity against Streptococcus pyogenes infected in mouse skin abscess model; type: functional
[35] = tested on: Staphylococcus epidermidis; assay: Antimicrobial activity against Staphylococcus epidermidis infected in rat central venous catheter infection model assessed as reduction in bacterial load; type: functional
Streptococcus pyogenes [36] = assay: Antimicrobial activity against Streptococcus pyogenes infected in rat central venous catheter infection model assessed as reduction in bacterial load; type: functional
Staphylococcus aureus [37] = assay: Antimicrobial activity against methicillin-sensitive Staphylococcus aureus infected in rat central venous catheter infection model assessed as reduction in bacterial load; type: functional
Staphylococcus aureus [38] = assay: Antimicrobial activity against Staphylococcus aureus infected in rat […] model assessed as reduction in bacterial load in granuloma pouch fluid at 5 to 25 mg/kg, iv administered as single dose; type: functional
Staphylococcus aureus [39] = assay: Antimicrobial activity against methicillin-resistant Staphylococcus aureus 67-0; type: functional
Staphylococcus aureus [40] = assay: Bactericidal activity against methicillin-resistant Staphylococcus aureus 67-0; type: functional
[41] = target: Topoisomerase IV (Staphylococcus aureus) (UniProt P0C1U9+P0C1S7)
[42] = target: DNA gyrase (Staphylococcus aureus) (UniProt P0A0K8+P20831)
Staphylococcus aureus [43] = tested on: Staphylococcus aureus
[44] = target: DNA topoisomerase 2-alpha (Homo sapiens) (UniProt P11388)
[45] = Volume of distribution in iv dosed dog; settings: in vivo
[46] = Volume of distribution in iv dosed dog; settings: in vivo; remark: listed apart in the source
Staphylococcus aureus [47] = assay: Antimicrobial activity against Staphylococcus aureus ATCC 29213 assessed as mutation preventive concentration
Staphylococcus aureus [48] = assay: […] activity against Staphylococcus aureus ATCC 29213 assessed as induction of bacterial kill at […] in presence of 1 ug/ml rifampin after 24 hrs
Staphylococcus aureus [49] = assay: Antimicrobial activity against Staphylococcus aureus isogenic forms expressing parC S80F mutant; type: functional; method in brief: as §1
Staphylococcus aureus [50] = assay: Antimicrobial activity against Staphylococcus aureus isogenic forms expressing rpoB H481Y and parC S80F mutant; type: functional; method in brief: as §1
Staphylococcus aureus [51] = assay: Antimicrobial activity against Staphylococcus aureus isogenic forms expressing gyrA S84L mutant; type: functional
Staphylococcus aureus [52] = assay: Antimicrobial activity against wild type Staphylococcus aureus; type: functional
Staphylococcus aureus [53] = assay: Antimicrobial activity against Staphylococcus aureus isogenic forms expressing gyrA S84L and parC S80F mutant; type: functional; method in brief: as §1
Staphylococcus aureus [54] = assay: Antimicrobial activity against Staphylococcus aureus isogenic forms expressing rpoB H481Y mutant; type: functional
Staphylococcus aureus [55] = assay: Antimicrobial activity against Staphylococcus aureus isogenic forms expressing rpoB H481Y and gyrA S84L mutant; type: functional
Staphylococcus aureus [56] = assay: Antimicrobial activity against Staphylococcus aureus isogenic forms expressing rpoB H481Y/gyrA S84L/parC S80F mutant; type: functional; method in brief: as §1

CO[C@H]1/C=C/O[C@@]2(C)Oc3c(C)c(O)c4c(O)c(c(/C=N/N5CCC(N(C)C6([C@@H]7CCN(c8c(F)cn9c(=O)c(C(=O)O)cc(C%10CC%10)c9c8C)C7)CC6)CC5)c(O)c4c3C2=O)NC(=O)/C(C)=C\C=C\[C@H](C)[C@H](O)[C@@H](C)[C@@H](O)[C@@H](C)[C@H](OC(C)=O)[C@@H]1C
MIC (Staphylococcus aureus [1]): 0.008 mg/L (≈ 0.00664 µM) | MIC (Staphylococcus aureus [2]): 0.015 mg/L (≈ 0.0124 µM) | IC50 [3]: 0.034 µM | IC50 [4]: > 25 µM | MIC (Staphylococcus aureus [5]): 0.008 mg/L (≈ 0.00664 µM) | MIC (Staphylococcus aureus [6]): 0.008 mg/L (≈ 0.00664 µM) | MIC (Staphylococcus aureus [7]): 0.015 mg/L (≈ 0.0124 µM) | MIC (Staphylococcus aureus [8]): 0.008 mg/L (≈ 0.00664 µM) | MIC (Staphylococcus aureus [9]): 0.015 mg/L (≈ 0.0124 µM) | MIC (Staphylococcus aureus [10]): 0.015 mg/L (≈ 0.0124 µM) | MIC (Staphylococcus aureus [11]): 0.06 mg/L (≈ 0.0498 µM) | MIC (Staphylococcus aureus [12]): 0.12 mg/L (≈ 0.0996 µM) | MIC (Staphylococcus aureus [13]): 0.12 mg/L (≈ 0.0996 µM) | MIC (Staphylococcus aureus [14]): 0.5 mg/L (≈ 0.415 µM) | MIC (Staphylococcus aureus [15]): 0.06 mg/L (≈ 0.0498 µM) | MIC (Staphylococcus aureus [16]): 0.25 mg/L (≈ 0.207 µM) | MIC (Staphylococcus aureus [17]): 0.25 mg/L (≈ 0.207 µM) | MIC (Staphylococcus aureus [18]): 2 mg/L (≈ 1.66 µM) | MIC50 (Staphylococcus aureus [19]): 0.008 mg/L (≈ 0.00664 µM) | MIC90 (Staphylococcus aureus [19]): 0.015 mg/L (≈ 0.0124 µM) | MIC50 (Staphylococcus aureus [20]): 0.015 mg/L (≈ 0.0124 µM) | MIC90 (Staphylococcus aureus [20]): 0.015 mg/L (≈ 0.0124 µM) | MIC50 [21]: ≤ 0.008 mg/L | MIC90 [21]: 0.008 mg/L (≈ 0.00664 µM) | MIC50 [22]: 0.008 mg/L (≈ 0.00664 µM) | MIC90 [22]: 0.5 mg/L (≈ 0.415 µM) | MIC (Streptococcus pyogenes [23]): 0.008 to 0.12 mg/L (≈ 0.00664 to 0.0996 µM) | MIC50 (Streptococcus pyogenes [23]): 0.03 mg/L (≈ 0.0249 µM) | MIC90 (Streptococcus pyogenes [23]): 0.12 mg/L (≈ 0.0996 µM) | MIC (Streptococcus agalactiae): 0.06 to 2 mg/L (≈ 0.0498 to 1.66 µM) | MIC50 (Streptococcus agalactiae): 0.12 mg/L (≈ 0.0996 µM) | MIC90 (Streptococcus agalactiae): 0.25 mg/L (≈ 0.207 µM) | MIC (Streptococcus pneumoniae): 0.06 to 0.25 mg/L (≈ 0.0498 to 0.207 µM) | MIC50 (Streptococcus pneumoniae): 0.12 mg/L (≈ 0.0996 µM) | MIC90 (Streptococcus pneumoniae): 0.12 mg/L (≈ 0.0996 µM) | Activity (Staphylococcus aureus [24]): >99.9% | half-life [25]: 0.4 to 4.1 h | half-life [26]: 0.4 to 4.1 h | half-life [27]: 0.4 to 4.1 h | half-life [28]: 1.6 to 11.7 h | clearance [29]: 0.07 to 0.36 L/h/kg | clearance [30]: 0.07 to 0.36 L/h/kg | clearance [31]: 0.01 to 0.08 L/h/kg | ED50 (Staphylococcus aureus [32]): 1.4 to 3.8 mg/kg | ED50 [33]: 4.8 to 10.7 mg/kg | ED50 (Streptococcus pyogenes [34]): 4.8 to 10.7 mg/kg | Activity [35]: >3.1 log10CFU | Activity (Streptococcus pyogenes [36]): >3.1 log10CFU | Activity (Staphylococcus aureus [37]): 2.8 - 3.4 log10CFU | Activity (Staphylococcus aureus [38]): 1 - 3.4 log10CFU | MIC (Staphylococcus aureus [39]): 0.008 mg/L (≈ 0.00664 µM) | MBC (Staphylococcus aureus [40]): 0.5 mg/L (≈ 0.415 µM) | CC50 [41]: 1.7 µM | CC50 [42]: 1.5 µM | CC50 (Staphylococcus aureus [43]): 2.7 µM | CC50 [44]: > 150 µM | Vd [45]: 0.09 to 0.17 L/kg | Vd [46]: 0.09 to 0.17 L/kg | Activity (Staphylococcus aureus [47]): 0.12 µg/mL | Activity (Staphylococcus aureus [48]): >=99.9%

COc1c(N2C[C@@H]3CCCN[C@@H]3C2)c(F)cc2c(=O)c(C(=O)O)cn(C3CC3)c12 [MOXIFLOXACIN]
Activity (Staphylococcus aureus [24]): <=99.9%

O=C(O)c1cn(C2CC2)c2cc(N3CCNCC3)c(F)cc2c1=O [CIPROFLOXACIN]
MIC (Staphylococcus aureus [49]): 2 mg/L (≈ 6.04 µM) | MIC (Staphylococcus aureus [50]): 2 mg/L (≈ 6.04 µM) | MBC (Staphylococcus aureus [40]): 16 mg/L (≈ 48.3 µM) | CC50 [41]: 0.4 µM | CC50 [42]: 5 µM | CC50 (Staphylococcus aureus [43]): 31 µM | CC50 [44]: > 150 µM

COc1c(N2CCNC(C)C2)c(F)cc2c(=O)c(C(=O)O)cn(C3CC3)c12 (stereo not given) [GATIFLOXACIN]
MIC (Staphylococcus aureus [51]): 0.12 mg/L (≈ 0.32 µM) | MIC (Staphylococcus aureus [52]): 0.06 mg/L (≈ 0.16 µM) | MIC (Staphylococcus aureus [49]): 0.25 mg/L (≈ 0.666 µM) | MIC (Staphylococcus aureus [53]): 8 mg/L (≈ 21.3 µM) | MIC (Staphylococcus aureus [54]): 0.06 mg/L (≈ 0.16 µM) | MIC (Staphylococcus aureus [55]): 0.12 mg/L (≈ 0.32 µM) | MIC (Staphylococcus aureus [50]): 0.25 mg/L (≈ 0.666 µM) | MIC (Staphylococcus aureus [56]): 8 mg/L (≈ 21.3 µM) | CC50 [41]: 0.2 µM | CC50 [42]: 0.7 µM | CC50 (Staphylococcus aureus [43]): 13 µM | CC50 [44]: > 150 µM
